PfGluPho inh: PfG6PD enzyme inhibitors, primary screen, biochemical, fluorescence intensity, uHTS; glucose-6-phosphate dehydrogenase-6-phosphogluconolactonase (Plasmodium falciparum 3D7); PfGluPho enzyme, NADPH resazurin-diaphorase fluorescence; inhibition, % at 20 µM; 0.78% of 350,000 active; AID 504690, 2011;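 active = inhibition reaching at least a set limit at 20 µM in the primary screen, cut at about 59% in these data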;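 also: 0% = DMSO wells with substrate and 100% = DMSO wells lacking glucose-6-phosphate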
Diaph act CS: compounds boosting diaphorase resazurin reduction – biochemical, uHTS, resorufin fluorescence, counter-screen for diaphorase-coupled primary assays, primary screen | Diaphorase/resazurin coupled assay, 16 min; active compounds read high; 1 = vehicle wells, 0 = NADH-free wells | activation factor at 20 µM | 0.005% of 190,000 active;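 active = diaphorase activity raised at least twofold by the compound at 20 µM; inactive = activation factor below 2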
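System – purified diaphorase enzyme from Clostridium kluyveri · Input – enzyme 0.07 U/mL final · Also added – final NADH 0.114 mM, resazurin 0.1 mM · Measured by – fluorescence of resorufin, 544 nm excitation, 590 nm emission · Timing – 16 min enzyme reaction, ambient temperature · Measure – resorufin increase flagging diaphorase activators or reducers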
Diaphorase inh: diaphorase inhibitors and chemical oxidizers, primary screen, counter-screen for diaphorase-coupled primary assays, biochemical, uHTS, resorufin fluorescence; diaphorase resazurin-to-resorufin fluorescence, NADH, 16 min; bacterial (C. kluyveri) enzyme, not human; inhibition, % at 20 µM; 0.69% of 190,000 active;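 active = primary screen inhibition at 20 µM above a set limit, cut at about 50% in these data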;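 also: plate controls were DMSO with full reaction for no effect and wells lacking NADH for full effect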
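Assay system: diaphorase enzyme from Clostridium kluyveri; Input: enzyme working solution with 0.14 U/mL diaphorase; Timing: 16 min at room temperature; Technique: resorufin fluorescence, excitation 544 nm, emission 590 nm; Benchmarks: positive control minus NADH, DMSO neutral control.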
G6PDH CS: L. mesenteroides G6PDH inhibitors, counter-screen for G6PDH-coupled screening assays, biochemical, Leuconostoc mesenteroides enzyme; glucose-6-phosphate dehydrogenase [Leuconostoc mesenteroides]; Purified L. mesenteroides G6PDH, diaphorase/resazurin coupled fluorescence, 45 min; inhibition, % at 5 µM; 0.12% of 200,000 active; in the data active = inhibition above about 50%
Tb hexokinase: Trypanosoma brucei hexokinase 1 inhibitors, primary screen, biochemical, G6PDH-coupled NADH absorbance, MLSCN library | hexokinase 1 [Trypanosoma brucei] | recombinant TbHK1, G6PDH-coupled NADH A340 | inhibition, % at 10 µM | 0.11% of 220,000 active;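 active = inhibition of 50% or more in the single-dose primary screen; inactive = inhibition below 50%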
HKDC1 inh: HKDC1 hexokinase inhibitors, primary screen, biochemical, fluorescence, uHTS; inhibition, % at 20 µM; 0.16% of 340,000 active; Q2TB90; recombinant HKDC1, G6PDH/diaphorase resazurin coupled fluorescence;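 active = inhibition above about 35% when tested at 20 µM, limit read from the data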;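 also: plate controls were DMSO wells with enzyme for no effect and DMSO wells lacking enzyme for full effect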
Target sequence (Q2TB90 whole entry, looked up): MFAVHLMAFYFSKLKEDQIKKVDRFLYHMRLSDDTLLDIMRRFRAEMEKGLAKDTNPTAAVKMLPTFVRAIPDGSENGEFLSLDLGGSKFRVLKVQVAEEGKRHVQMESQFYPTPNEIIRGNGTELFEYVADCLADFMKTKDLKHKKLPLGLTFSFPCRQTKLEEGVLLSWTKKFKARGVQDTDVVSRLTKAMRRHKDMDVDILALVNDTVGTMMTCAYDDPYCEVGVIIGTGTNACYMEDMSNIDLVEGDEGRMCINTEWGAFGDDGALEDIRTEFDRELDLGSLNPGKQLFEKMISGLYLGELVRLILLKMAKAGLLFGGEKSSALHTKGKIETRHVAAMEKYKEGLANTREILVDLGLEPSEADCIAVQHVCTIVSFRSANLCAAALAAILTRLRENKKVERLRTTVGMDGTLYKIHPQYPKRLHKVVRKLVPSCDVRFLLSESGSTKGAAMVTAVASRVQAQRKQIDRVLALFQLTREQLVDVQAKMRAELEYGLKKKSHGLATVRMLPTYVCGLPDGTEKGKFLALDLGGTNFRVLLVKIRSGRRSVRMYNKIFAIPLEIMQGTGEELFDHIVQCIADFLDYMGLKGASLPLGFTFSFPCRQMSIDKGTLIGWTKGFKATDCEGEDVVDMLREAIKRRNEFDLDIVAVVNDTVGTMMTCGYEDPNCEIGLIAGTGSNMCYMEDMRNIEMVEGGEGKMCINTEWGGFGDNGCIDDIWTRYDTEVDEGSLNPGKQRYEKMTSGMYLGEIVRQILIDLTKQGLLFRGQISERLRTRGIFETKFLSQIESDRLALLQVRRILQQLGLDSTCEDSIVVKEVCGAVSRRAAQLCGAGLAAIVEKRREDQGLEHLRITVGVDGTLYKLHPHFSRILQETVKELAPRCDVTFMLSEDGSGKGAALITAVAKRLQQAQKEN
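Test system: recombinant HKDC1 (HK5) hexokinase enzyme, produced in-house; Amount: enzyme 5 µg/mL final; Buffer or medium: Tris pH 8.0 buffer with MgCl2, Tween-20, BSA, BME; Reagent: glucose and ATP substrates; Doses: 20 µM test compound, 1% DMSO; Incubation: 90 min reaction incubation at room temperature, dark; Detection: resorufin fluorescence at 613 nm.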
HKDC1 act conf: HKDC1 hexokinase activators, confirmation, biochemical, single concentration; AID 504708, 2011; inhibition, % at 20 µM; recombinant HKDC1, G6PDH/diaphorase resazurin fluorescence; active compounds read low; 14% of 740 active; shares compounds with HKDC1 inh;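 active = inhibition at or below a set negative limit, negative inhibition meaning the enzyme was activated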
Active calls of the source: *; . = not tested or not shown. Sampled rows, rich in hits. Any-hit rate of the full collection: about 1.3%.

SMILES	PfGluPho inh	Diaph act CS	Diaphorase inh	G6PDH CS	Tb hexokinase	HKDC1 inh	HKDC1 act conf
CC(=O)c1sc2nc(C)cc(C)c2c1N	25.5	0.8	23.1	-11.7	-3.4	8.7	.
O=NNc1nc2ccccc2n1Cc1ccccc1	37.4	.	.	.	.	-40.1	-44.2*
Cc1ccc(Sc2ccc(/C=C3/C(=O)NN(c4ccccc4)C3=O)o2)cc1	-18.4	.	.	.	-6.5	35.1*	20.2
NC(=O)[C@H]1CC2(CC(c3cccc(NC(=O)[C@H]4CCC(=O)N4)c3)=NO2)CN1C(=O)c1ccccc1 (stereo not given in full)	20.1	.	.	.	-10.0	38.8*	28.2
COc1ccc(NC(=O)CSc2ccc(-c3ccco3)nn2)cc1OC	43.8	.	.	.	.	42.8*	44.0
CC(=O)n1cc(N(C(=O)CCl)c2ccc(C)cc2)c2ccccc21	0.8	.	.	.	-4.1	40.8*	14.8
COC(=O)[C@H](CC(C)C)NC(=O)Cn1cnc(C(=O)Nc2ccc(C)c(C)c2)n1	1.3	.	.	.	.	3.4	.
O=C(O)c1cc(O)c2c(c1)C(=O)c1cccc(O)c1C2=O	-29.6	0.7	32.4	37.5	11.1	40.2*	-2.0
CCC[C@H]1CN(c2ccc(Br)cc2)C(=O)[C@@H]1CC(=O)NC	-8.3	.	.	.	.	.	.
O=c1cc(O)sc2ccccc12	-4.2	0.9	13.1	5.4	-1.3	42.9*	-16.1
COc1cc2c(C#N)c(N3CCc4ccccc4C3)nc(N)c2c(N)n1	33.1	0.4	61.3*	-27.7	14.6	40.8*	-20.8
COc1ccc(CN2CCN(C(=O)c3cc(OC)c(OC)c(OC)c3)CC2)cc1OC	-3.7	0.8	18.0	1.4	-3.5	-7.4	.
CCOC(=O)c1ccc(NC(=O)C(=O)NCC2(c3ccc(OC)cc3)CCOCC2)cc1	9.8	.	.	.	-17.7	6.2	.
COc1ccc(OC)c(NC(=O)CSc2ccc(-c3ccco3)nn2)c1	53.0	.	.	.	.	43.4*	37.6
COc1ccc(S(=O)(=O)N2CCOC23CCN(S(=O)(=O)c2ccc(Cl)cc2)CC3)cc1	10.1	.	.	.	.	-3.1	.
C[C@H]1CN([C@@H](C)CO)C(=O)CCCn2cc(nn2)CO[C@@H]1CN(C)S(=O)(=O)c1cccc(F)c1	-25.3	.	.	.	.	.	.
CCN(C[C@H]1N[C@@](C)(C(=O)OC)[C@H]2C(=O)N(C)C(=O)[C@@H]12)C(=O)Nc1ccc(OC)cc1	0.8	.	.	.	.	-0.4	.
CN(C(=O)CSc1n[nH]c(=O)[nH]c1=O)c1ccccc1	-20.6	.	.	.	.	-1.6	.
Cc1cc(C(=O)N=Nc2c(O)n(C(C)C)c3ccccc23)n[nH]1	23.2	0.5	54.0*	4.3	-31.9	40.0*	34.4
CCOc1cccc(CN2CCC(CCC(=O)NC3CC3)CC2)c1O	-3.0	.	.	.	.	6.0	.
Oc1ccc2ccccc2c1C=Nc1ccccc1Br	23.6	.	.	.	.	37.6*	9.6
Oc1ccc(O)c(Cc2nc3ccccc3[nH]2)c1	31.7	0.9	11.5	5.4	7.8	54.3*	56.0
CC(C)COP(=O)(c1ccc(N(C)C)cc1)C(O)c1ccc(N(C)C)cc1 (stereo not given)	4.7	.	.	.	.	-6.1	.
Cn1c(SCC(=O)Nc2ccc3nc(SCC(=O)N4CCCC4)sc3c2)nnc1-c1ccc(N)cc1	27.2	0.7	27.4	6.7	-18.9	33.0	-29.2
O=C(COc1ccccc1/C=C\c1[nH]c(=O)[nH]c(=O)c1[N+](=O)[O-])Nc1ccccc1	-12.7	0.8	20.0	2.9	-13.1	39.6*	8.6
O=C(OCc1cn([C@@H]2C[C@H](c3ccc(Cl)cc3)N(C(=O)c3cccs3)C[C@H]2O)nn1)c1ccccc1	2.0	.	.	.	.	.	.
CC1=C(SCc2ccccc2)C(=O)c2ccccc2C1=O	105.1*	.	.	.	.	44.0*	23.9
Cc1ncc(CO)c(/C=N/NC(=O)c2ccc(Br)cc2)c1O	.	0.8	22.2	-20.5	-2.4	.	.
